Lmaj promast = Leishmania major promastigote growth inhibition, primary screen. Leishmania major promastigotes, resazurin fluorescence viability. inhibition, % at 10 µM. 9% of 200,000 active. AID 1063, 2008; in the data active means inhibition above about 50%;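 further: promastigotes grown with compound for 44 hours at 28 °C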
ABCB1 inh = ABCB1 efflux pump inhibitors, primary screen, cell-based, multiplex, flow cytometry, ABCG2 counter-screen. ATP-dependent translocase ABCB1 (Homo sapiens), P08183. CCRF-Adr cells, JC-1 efflux. 0.067% of 190,000 active. inhibition, % at 6.6 µM; in the data active means inhibition above about 40%;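 further: 0% = vehicle and 100% = reference inhibitor; higher value means more JC-1 retained so stronger ABCB1 efflux block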
ABCG2 block = ABCG2 efflux pump inhibitors, primary screen, multiplex with ABCB1, IgMXP3 cells, flow cytometry; JC-1 efflux; Broad substrate specificity ATP-binding cassette transporter ABCG2 (Homo sapiens), Q9UNQ0; 0.1% of 190,000 active; inhibition, % at 6.6 µM;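 active means inhibition above 80%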;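 further: 0% = DMSO and 100% = nicardipine control wells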
Target sequence (Q9UNQ0 whole entry, looked up): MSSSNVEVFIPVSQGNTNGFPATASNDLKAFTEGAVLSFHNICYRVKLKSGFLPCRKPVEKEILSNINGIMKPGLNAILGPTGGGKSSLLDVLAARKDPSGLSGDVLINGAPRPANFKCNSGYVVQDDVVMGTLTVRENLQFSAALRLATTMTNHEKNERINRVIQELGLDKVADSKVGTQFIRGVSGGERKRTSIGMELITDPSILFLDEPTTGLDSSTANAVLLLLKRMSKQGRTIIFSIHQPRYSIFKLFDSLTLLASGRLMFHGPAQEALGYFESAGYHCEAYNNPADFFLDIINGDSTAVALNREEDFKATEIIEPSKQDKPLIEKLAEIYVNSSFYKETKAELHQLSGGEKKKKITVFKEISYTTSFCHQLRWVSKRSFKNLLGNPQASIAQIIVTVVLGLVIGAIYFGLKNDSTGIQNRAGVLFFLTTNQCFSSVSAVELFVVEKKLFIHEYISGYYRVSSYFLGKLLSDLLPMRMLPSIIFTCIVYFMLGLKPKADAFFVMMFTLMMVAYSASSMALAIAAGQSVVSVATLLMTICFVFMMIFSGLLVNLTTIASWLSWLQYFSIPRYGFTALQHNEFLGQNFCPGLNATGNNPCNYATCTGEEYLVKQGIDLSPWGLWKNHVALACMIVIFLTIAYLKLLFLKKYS
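Test system: ABCG2 IgMXP3 and barcoded ABCB1 CCRF-Adr cell mix; Schedule: cells with compound and JC-1, 10 min at 25 °C, rotating, no wash; Technique: flow cytometry of retained JC-1 fluorescence; Measure: % inhibition of efflux relative to nicardipine and DMSO; Controls: nicardipine high and DMSO low controls.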
RAM network inh = inhibitors of the yeast RAM network, primary screen, dse1pr::URA3 reporter, 5-FOA selection | S. cerevisiae dse1pr::URA3 reporter, 5-FOA growth OD615, 2 d; analog-sensitive cbk1-as2 kinase mutant strain | inhibition, % at 50 µM | 1.8% of 190,000 active | AID 868, 2007;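 active means inhibition above a set limit, 3 SD over mean compound inhibition, cut at about 8.4% in these data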;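 further: 0% = DMSO-only wells with no growth and 100% = 10 µM 1-NA-PP1 full growth; inhibition rescues growth on 5-FOA so higher OD means more RAM inhibition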
WT yeast gro inh = growth inhibition of WT strain, primary screen, mitochondrial fusion inhibitor project, WT and mutant strains, chemical genetic; 2.1% of 190,000 active; mitochondrial fusion phenotypic screen; inhibition, % at 10 µM; in the data active means inhibition above about 58%; tested in S. cerevisiae
Starred values were filed as active, the others as inactive; . = no result shown. Rows were chosen to be rich in hits. Some 12% of all compounds tested hit in one or more screens of this group.

SMILES	Lmaj promast	ABCB1 inh	ABCG2 block	RAM network inh	WT yeast gro inh
CC1CCC(NC(=O)C(NC(=O)c2ccccc2)C(C)C)CC1 (stereo not given)	-1.5	1.4	0.5	3.6	11.1
Cc1nnc(SCc2nc3ccccc3s2)n1-c1ccccc1	-4.7	1.0	25.0	2.8	-0.2
CCOC(=O)C(C)N1C(=O)S/C(=C/c2ccc3c(c2)n(C)c(=O)n3C)C1=O (stereo not given)	67.4*	1.4	6.7	-0.5	0.2
CCc1ccc(Nc2nnc(SCC(=O)Nc3sccc3C(N)=O)s2)cc1	98.1*	-0.5	-9.0	4.0	-5.3
CCN(CC)c1ccc(/C=C/C(=O)c2ccc(Br)cc2)cc1	-4.2	3.2	5.7	8.3	21.0
CN(C)CCC1CCN(c2cc(C#N)c(C#N)cc2[N+](=O)[O-])CC1	55.2*	0.3	2.5	2.9	-1.9
CC1CCCC(C)N1C(=O)CSc1nnc(COc2ccccc2)n1-c1ccccc1 (stereo not given)	17.5	5.0	17.5	3.0	-15.6
O=C(O)c1ccc(CSc2nnc(-c3cccnc3)n2-c2ccc(Br)cc2)cc1	-8.0	0.6	6.9	2.3	-15.3
Cc1cc(C)nc(NS(=O)(=O)c2ccc(NC(=O)c3cccs3)cc2)n1	-2.6	0.5	2.5	2.1	22.7
CC(C)Cc1nc2oc3c(N4CCN(CCO)CC4)ncnc3c2c2c1CCCC2	51.7*	16.4	29.5	0.0	18.2
CCOC(=O)C1CCN(Cc2cnc(Oc3ccc(Cl)cc3C)s2)CC1	90.0*	0.5	2.9	0.1	24.3
COc1ccccc1NC(=O)Cn1c(=O)n(CCc2c[nH]c3ccccc23)c(=O)c2cccnc21	65.1*	0.3	-0.8	5.5	11.0
CCc1nn(C(C)C(=O)N2CCN(Cc3ccccc3)CC2)c(=O)c2cc3occc3n12 (stereo not given)	-11.6	0.5	0.7	0.0	58.1*
CC(C)(C)C(=O)Cn1c(=N)n(Cc2ccccc2Cl)c2ccccc21	100.4*	1.7	5.4	1.7	14.2
COC(=O)[C@@]1(Cc2ccc(OC)cc2)[C@@H]2C(=CC(=O)[C@H]2CC(=O)C(=O)N2CCCC2)CN1C(=O)c1ccccc1	100.3*	10.9	25.8	0.0	-9.0
COc1ccc(NS(=O)(=O)c2cccc(NC(=O)c3cnccn3)c2)cc1Br	100.0*	0.0	3.9	-1.1	13.6
COc1ccc2cc3cc(C(=O)NC(C)C)oc3nc2c1	88.5*	1.7	-0.8	2.9	-2.2
CC(C)(C)c1ccc(/C=C/C(=O)c2ccc(NC3=NCCCS3)cc2)cc1	100.4*	0.1	1.1	-1.6	79.0
Cc1ccccc1C(=O)Nc1nnc(SC(C)C)s1	5.7	-0.2	-0.7	-0.1	-30.9
CCc1cccc2c(C(=O)CCl)c[nH]c12	57.6*	0.5	7.5	0.4	-18.3
O=C(Cn1c(=O)oc2ccccc21)NCCc1ccccc1Cl	-1.6	0.5	1.8	-0.4	10.8
CCOc1ccc(OCC)c(S(=O)(=O)NCCCN2CCOCC2)c1	-3.8	0.1	-0.5	2.3	2.8
CCOc1cc(/C=N/NC(=O)c2cccnc2)ccc1OCC(=O)N(C)C	-9.8	0.3	0.5	-0.4	9.2
O=[N+]([O-])c1ccccc1S(=O)(=O)N1CCN(CC2CC=CCC2)CC1 (stereo not given)	-3.8	1.8	4.9	0.9	-5.8
O=C(Nc1nccs1)c1ccc2c(=O)n3c(nc2c1)CCCCC3	10.1	1.3	11.2	-1.5	3.1
SMILES	Lmaj promast	ABCB1 inh	ABCG2 block	RAM network inh	WT yeast gro inh
Cc1ccc(-c2nn(-c3cc(N4CCNCC4)ccc3[N+](=O)[O-])c(=O)c3ccccc23)cc1	100.7*	2.5	-2.7	-0.6	10.2
C=CCNC(=S)NNC(=O)COc1ccc(Cl)cc1Cl	-5.0	-2.0	5.0	0.4	67.8*
CC1CCc2sc(C(=O)OCC(=O)NCc3ccc(F)cc3)cc2C1 (stereo not given)	-8.0	0.1	-0.1	4.8	5.7
CC1=NN(c2nc3ccccc3[nH]2)C(=O)/C1=C/N(C)C	-1.8	-0.9	16.7	-0.1	85.0*
O=C(COC(=O)c1ccc(S(=O)(=O)N2CCCC2)cc1)NCc1cccs1	-8.1	0.4	1.5	4.5	0.5
CCN1C(=O)/C(=c2/s/c(=C3\SC(C)=C(C)N3CC)c(=O)n2CC)N(c2ccccc2)C1=S	15.9	.	.	.	.
COc1cccc(-c2ccc(C#N)c(OC(=O)c3ccc(Cl)cc3)n2)c1	-6.1	0.0	0.5	0.1	-6.2
Cc1nnn(C23CC4CC(CC(CC(=O)Nc5ccc(C)c(Cl)c5)(C4)C2)C3)n1	94.9*	5.1	18.9	2.9	21.2
CCOc1ccc(-n2c(=S)sc3c(=O)[nH]c(SCC(=O)C(C)(C)C)nc32)cc1	0.9	0.0	1.1	5.5	-8.8
CC(=O)Nc1ccc(NC(=S)Nc2ccccc2)cc1	-2.3	0.1	-0.8	1.5	5.4
Cc1ccc(N2CC(C(=O)Nc3nnc(SCC(=O)Nc4cc(C)on4)s3)CC2=O)cc1 (stereo not given)	59.6*	-1.2	-7.2	4.1	-2.3
Cc1ccc(-c2csc(NC(=O)COC(=O)c3cccc(S(=O)(=O)N4CCOCC4)c3)n2)cc1	-6.6	2.7	31.3	3.8	-9.5
O=C(Nc1nnc(-c2ccc3c(c2)CCCC3)o1)c1ccccc1Cl	11.8	0.9	9.9	0.9	74.2
O=C1CN(CC(=O)N2CCOCC2)c2ccccc2O1	-0.7	-0.2	-0.4	0.0	-1.7
COCCN(C(=S)Nc1ccc(OC)cc1)C1CCN(C(C)=O)CC1	42.1	-0.7	-5.4	2.2	-5.1
Cc1cc(NC(=O)CCCn2cc([N+](=O)[O-])cn2)n(Cc2ccc(F)cc2)n1	-5.5	1.0	13.2	1.1	-9.1
CCC(=O)Nc1cccc(C(=O)Nc2nccs2)c1	14.3	1.3	5.8	0.3	4.1
C=CCOc1c(Br)cc(CNn2nnnc2N)cc1OC	100.5*	0.7	15.2	0.7	-3.4
CN(c1ccc(OCC(=O)Nc2nc(-c3ccccc3)cs2)cc1)S(=O)(=O)c1ccc(F)cc1	97.2*	-0.2	-2.1	3.9	-5.1
Cc1[nH][nH]c(=O)c1C(c1ccc(-c2ccc(Cl)c(Cl)c2)o1)c1c(C)[nH][nH]c1=O	100.2*	0.5	10.8	0.2	-14.8
Cc1ccc(-c2cc(C(F)F)nc(NCC3CCCO3)n2)cc1 (stereo not given)	64.2*	0.4	2.9	0.9	8.5
CN1CCN(c2cc(-c3ccccc3)nc3cc(-c4ccc(F)cc4)nn23)CC1	100.1*	10.5	15.0	2.4	83.7*
COc1ccc(CN=C2NC(=O)CC(C(=O)Nc3ccc(Cl)cc3)S2)cc1 (stereo not given)	46.1	0.6	7.6	9.2*	4.9
c1ccc(Nc2nc3ccccc3[nH]2)nc1	100.1*	0.2	1.3	-0.5	20.8
COC(=O)c1ccc(CNCC(=O)Nc2ccc(C(=O)OC)cc2)cc1	-4.4	0.5	0.6	-0.8	-2.1
CN(C)CCNS(=O)(=O)c1ccc(N2CCN(c3ccc(F)cc3)CC2)c([N+](=O)[O-])c1	97.5*	3.8	48.7	-0.4	26.7
